Source: PubChem BioAssay
Shown are actives, neighbours in structure and some others; about 3.1% of the full set was active somewhere.
UHRF1 MBD2 ctr = human UHRF1 methylated DNA binding inhibitors; Q96T88; UHRF1 binding to methylated oligo, TR-FRET; inhibition, % at 4.4 µM; actives 0.75% (n = 370,000); AID 687016;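 note: UHRF1 SRA domain binding a hemimethylated CpG hairpin DNA probe; 0% = median of test compound wells and 100% = reference inhibitor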
Target sequence (Q96T88 whole entry, looked up, the tested form may be a part): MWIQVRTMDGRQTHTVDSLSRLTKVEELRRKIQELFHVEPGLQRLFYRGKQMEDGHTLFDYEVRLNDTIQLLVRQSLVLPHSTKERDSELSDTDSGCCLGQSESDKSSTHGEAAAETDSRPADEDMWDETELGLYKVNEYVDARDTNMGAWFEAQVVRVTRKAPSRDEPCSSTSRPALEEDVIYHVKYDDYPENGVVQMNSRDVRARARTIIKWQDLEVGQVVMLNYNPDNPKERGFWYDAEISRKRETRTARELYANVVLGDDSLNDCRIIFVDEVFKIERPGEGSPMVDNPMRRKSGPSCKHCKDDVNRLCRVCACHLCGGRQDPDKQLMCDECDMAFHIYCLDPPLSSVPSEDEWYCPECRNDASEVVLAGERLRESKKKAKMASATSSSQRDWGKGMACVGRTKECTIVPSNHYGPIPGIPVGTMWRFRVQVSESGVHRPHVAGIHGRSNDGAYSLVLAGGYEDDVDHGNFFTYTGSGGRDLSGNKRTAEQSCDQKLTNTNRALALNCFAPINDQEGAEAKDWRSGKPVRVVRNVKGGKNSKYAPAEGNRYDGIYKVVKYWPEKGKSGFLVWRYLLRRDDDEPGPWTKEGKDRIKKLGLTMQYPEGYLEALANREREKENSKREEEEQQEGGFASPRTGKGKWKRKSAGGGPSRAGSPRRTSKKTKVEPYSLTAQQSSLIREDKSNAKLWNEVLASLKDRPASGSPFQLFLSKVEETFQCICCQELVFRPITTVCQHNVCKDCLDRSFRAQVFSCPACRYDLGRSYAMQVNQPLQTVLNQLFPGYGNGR
MBD2 inh = inhibitors of human MBD2 binding to methylated oligonucleotide; Q9UBB5; TR-FRET; inhibition, % at 4.4 µM; actives 0.31% (n = 370,000); AID 686964; in the data active = inhibition above about 13%
PRMT1 FP inh = inhibitors of human PRMT1. inhibition, % at 2.79 µM. Q99873. recombinant PRMT1, activity-based probe fluorescence polarization. actives 1.3% (n = 370,000);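 active = inhibition above about 21% made by adding two undisclosed values, limit read from the data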
LEDGF integ inh = blocks HIV-1 LEDGF/p75-dependent DNA integration. TR-FRET IN-LEDGF/p75 DNA integration, Eu/Cy5. inhibition, % at 3.7 µM. actives 0.64% (n = 370,000);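 active = inhibition above the screen-wide mean plus 3 SD, cut at about 13% in these data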;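 note: signal is the Cy5 over europium emission ratio at 671 and 618 nm; 0% = plate median of compound wells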
ABHD5 PLIN5 PPI = ABHD5-PLIN5 protein interaction inhibition; Q00G26+Q8WTS1; Split G. princeps luciferase complementation, luminescence, 4 h; inhibition, % at 4 µM; actives 0.78% (n = 360,000);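 active = inhibition above the mean inhibition across every tested compound plus 3 SD, cut at about 22% in these data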;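 note: 0% = DMSO only wells and the 100% control is not disclosed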
RBBP9 inh = human RBBP9 hydrolase inhibition; O75884; recombinant RBBP9, FP-Rh probe fluorescence polarization; inhibition, % at 7.94 µM; actives 0.2% (n = 220,000); AID 1515;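 active = inhibition above the campaign mean of all tested compounds plus 3 SD, cut at about 14% in these data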;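 note: plate controls were DMSO wells with RBBP9 for no effect and wells lacking RBBP9 protein for full effect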
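Test system – recombinant human RBBP9 · Input – RBBP9 2.5 µM in dispensing solution, pre-mixing · Medium – Tris buffer pH 8.0, NaCl, Pluronic · Schedule – preincubation 30 min plus labeling 45 min at 25 °C · Measured by – fluorescence polarization · Measure – % inhibition · Controls – DMSO and no-protein wells · Replicates – one well per compound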
UHRF1 ctr MBD2 = counter-screen for MBD2 inhibitors: human UHRF1 methylated DNA binding inhibitors; shares compounds with MBD2 inh; UHRF1 binding to methylated oligonucleotide, TR-FRET; inhibition, % at 4.4 µM; actives 25% (n = 1,000);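 note: UHRF1 SRA domain binding a labeled hemimethylated CpG hairpin DNA; 0% = vehicle only and 100% = reference inhibitor with vehicle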
MBD2 DBD conf = MBD2-DBD methyl-DNA binding inhibition, TR-FRET confirmation. inhibition, % at 4.4 µM. actives 26% (n = 1,000). TR-FRET MBD2-DBD binding to methylated oligonucleotide. shares compounds with MBD2 inh; in the data active = inhibition above about 14%
IN multimer act = counter-screen for LEDGF/p75 integration inhibitors: HIV-1 integrase multimerization activators | shares compounds with LEDGF integ inh | TR-FRET HIV-1 integrase multimerization, biochemical | activation, % at 7.7 µM | actives 17% (n = 2,000) | AID 1053131; in the data active = activation above about 8.9%
TRFRET interf = optically interferes with TR-FRET readout in LEDGF counter-screen; shares compounds with LEDGF integ inh; TR-FRET optical interference counterscreen, HIV-1 IN multimerization; inhibition, % at 7.7 µM; 2,000 tested, under 10 active;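 active = inhibition above the mean over all tested compounds plus 3 SD, which no compound reached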;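 note: 0% = integrase with antibodies and DMSO and 100% = antibodies without integrase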
IN-LEDGF confirm = LEDGF/p75-dependent HIV-1 integration inhibition, confirmation; inhibition, % at 3.7 µM; shares compounds with LEDGF integ inh; TR-FRET LEDGF/p75-dependent HIV-1 integration, biochemical; actives 36% (n = 2,000); in the data active = inhibition above about 14%
Numbers without * were called inactive. Cut-off read from the data, not from the text of the source, unless noted: active = inhibition above about 21%; inactive = the rest.

How did C=CCN1C(=O)[C@@H](CC(=O)NCc2cccs2)[C@]2(C(=O)OCC)CCCCC/C=C/12 do in these assays?
UHRF1 MBD2 ctr: 1.0; MBD2 inh: -2.4; PRMT1 FP inh: -0.6; LEDGF integ inh: -1.5

Results for CC(=O)c1ccc2c(c1)C1C=CCC1C(C(=O)O)N2 (stereo not drawn) ?
UHRF1 MBD2 ctr: 92.8*; MBD2 inh: 103.8*; PRMT1 FP inh: 70.6*; LEDGF integ inh: 89.6*; ABHD5 PLIN5 PPI: 3.7; RBBP9 inh: 10.8; IN multimer act: 52.7*; TRFRET interf: -187.4; IN-LEDGF confirm: 76.6*

Results for Cc1cc(NC(=O)COc2cc(F)cc(F)c2)n(-c2ccccc2)n1 ?
UHRF1 MBD2 ctr: -4.8; MBD2 inh: -5.0; PRMT1 FP inh: 1.2; LEDGF integ inh: -0.8

What do the screens show for `COc1ccc(C(c2c(C)[nH]n(-c3ccccc3)c2=O)c2c(C)[nH]n(-c3ccccc3)c2=O)cc1OC`?
UHRF1 MBD2 ctr: 20.6; MBD2 inh: 16.4*; PRMT1 FP inh: 2.9; LEDGF integ inh: 26.1*; ABHD5 PLIN5 PPI: -3.0; RBBP9 inh: -7.1; UHRF1 ctr MBD2: 1.5; MBD2 DBD conf: -0.2; IN multimer act: 4.4; TRFRET interf: -15.8; IN-LEDGF confirm: 8.1

What do the screens show for `NC(=O)c1c(NC(=O)C2COc3ccccc3O2)sc2c1CCN(Cc1ccccc1)C2` (stereo not drawn)?
UHRF1 MBD2 ctr: 5.2; MBD2 inh: -5.2; PRMT1 FP inh: -0.3; LEDGF integ inh: 2.0; ABHD5 PLIN5 PPI: -5.1; RBBP9 inh: -7.6

What do the screens show for `NC(=O)c1c(N)[nH]c(C(=O)c2ccccc2)c1-c1ccccc1Cl`?
UHRF1 MBD2 ctr: 1.8; MBD2 inh: -2.4; PRMT1 FP inh: 0.6; LEDGF integ inh: -2.4

Results for CO[C@H]([C@H](C)/C=C/N(C)C=O)[C@@H](C)C(=O)CC[C@H](C)[C@H](O)[C@H](C)[C@H]1OC(=O)/C=C/C(C)=C/C[C@H](O)C[C@@H]2C=CC[C@@H](C[C@H](OC)[C@@H](C)[C@@H](OC)C[C@@H](OC)[C@@H]1C)O2 ?
UHRF1 MBD2 ctr: -1.1; MBD2 inh: -1.3; PRMT1 FP inh: 0.4; LEDGF integ inh: 4.4

Results for CCCCN1CC(COCc2ccccc2)Oc2cccc(NCc3cc(OC)c(OC)c(OC)c3)c2S1(=O)=O (stereo not drawn) ?
UHRF1 MBD2 ctr: -1.5; MBD2 inh: -0.8; PRMT1 FP inh: -0.2; LEDGF integ inh: 0.7

What do the screens show for `O=C(Nc1cc2c(oc1=O)CCCC2=O)c1ccc(Cl)cc1`?
UHRF1 MBD2 ctr: 41.1*; MBD2 inh: 15.7*; PRMT1 FP inh: 2.5; LEDGF integ inh: 17.1*; ABHD5 PLIN5 PPI: 4.3; RBBP9 inh: 3.4; UHRF1 ctr MBD2: 29.5*; MBD2 DBD conf: 15.6*; IN multimer act: 7.2; TRFRET interf: -25.8; IN-LEDGF confirm: 22.5*

How did Nc1ccc2nc(-c3cccc(-c4nc5ccc(N)cc5[nH]4)c3)[nH]c2c1 do in these assays?
UHRF1 MBD2 ctr: 25.6*; MBD2 inh: 13.6*; PRMT1 FP inh: 4.0; LEDGF integ inh: 16.2*; ABHD5 PLIN5 PPI: -3.3; UHRF1 ctr MBD2: 3.5; MBD2 DBD conf: 4.0; IN multimer act: 59.9*; TRFRET interf: -213.4; IN-LEDGF confirm: -11.5

How did CC1=NN(c2ccccc2)C(=O)C1 do in these assays?
UHRF1 MBD2 ctr: 18.3; MBD2 inh: 17.5*; PRMT1 FP inh: 14.8; LEDGF integ inh: 30.9*; ABHD5 PLIN5 PPI: -28.7; RBBP9 inh: -6.5; UHRF1 ctr MBD2: 5.8; MBD2 DBD conf: 0.7; IN multimer act: 1.2; TRFRET interf: -4.3; IN-LEDGF confirm: 1.1

What do the screens show for `Cc1ccc2occ(/C=N/NC(=O)c3ccccc3O)c(=O)c2c1`?
UHRF1 MBD2 ctr: 1.1; MBD2 inh: -1.2; PRMT1 FP inh: -0.1; LEDGF integ inh: 17.8*; ABHD5 PLIN5 PPI: 4.8; IN multimer act: 0.0; TRFRET interf: 0.2; IN-LEDGF confirm: 24.1*

How did CCN(CC(=O)NCc1cccs1)CC(=O)Nc1ccc(C(N)=O)cc1 do in these assays?
UHRF1 MBD2 ctr: -0.1; MBD2 inh: -2.9; PRMT1 FP inh: 1.4; LEDGF integ inh: -0.7; ABHD5 PLIN5 PPI: -0.9

Results for O=c1[nH][nH]c(=S)n1C1CCCCC1 ?
RBBP9 inh: -5.6

How did C=C(C)C(=O)Nc1cccc(C2=NOC3(C2)C[C@@H](C(N)=O)N(C(=O)C(=C)C)C3)c1 (stereo partly drawn) do in these assays?
UHRF1 MBD2 ctr: 73.6*; MBD2 inh: 35.1*; PRMT1 FP inh: -1.3; LEDGF integ inh: 15.5*; ABHD5 PLIN5 PPI: -1.0; UHRF1 ctr MBD2: 72.8*; MBD2 DBD conf: 41.8*; IN multimer act: 17.4*; TRFRET interf: -87.8; IN-LEDGF confirm: 30.0*

How did CCCCCCCCN1CN2Cc3ccccc3C2CS1(=O)=O (stereo not drawn) do in these assays?
UHRF1 MBD2 ctr: -5.0; MBD2 inh: -1.5; PRMT1 FP inh: 0.3; LEDGF integ inh: 2.4

What do the screens show for `C=C(C)C(=O)Nc1cccc(C2=NOC3(C2)C[C@H](C(N)=O)N(C(=O)/C=C/C)C3)c1` (stereo partly drawn)?
UHRF1 MBD2 ctr: 82.4*; MBD2 inh: 46.1*; PRMT1 FP inh: -1.1; LEDGF integ inh: 25.5*; ABHD5 PLIN5 PPI: 1.9; UHRF1 ctr MBD2: 72.9*; MBD2 DBD conf: 48.1*; IN multimer act: 19.0*; TRFRET interf: -95.9; IN-LEDGF confirm: 34.0*

How did N#C/C(=N\Nc1cc(Cl)cc(Cl)c1)c1nnc2n1CCCCC2 do in these assays?
UHRF1 MBD2 ctr: 2.8; MBD2 inh: 5.9; PRMT1 FP inh: 2.2; LEDGF integ inh: 63.7*; ABHD5 PLIN5 PPI: 3.6; RBBP9 inh: -4.3; IN multimer act: 1.3; TRFRET interf: -6.5; IN-LEDGF confirm: 4.9
